In the array DNA melting data of Ke et al. (doi:10.1101/2024.01.08.574731):

Tests used:
[1] = folding enthalpy; higher = less favourable; fluorescence melt of hairpins on a sequencing array, two-state fit; details: sodium 0.088 M
Summary of the method: (§1)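 Hairpins were imaged by Cy3 fluorescence on a sequenced MiSeq flow cell with annealed Cy3 and quencher oligos, in 50 mM Na-HEPES pH 8.0, 25 mM NaCl, in 2.5 °C steps up to 60 °C. Bootstrapped two-state fits of normalised signals gave melting temperature and folding enthalpy. Four replicates were combined by inverse variance, and fitted temperatures were raised by 9.35 °C to match UV melts.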

[2] = melting temperature; fluorescence melt of hairpins on a sequencing array, two-state fit, raised by 9.35 °C to match UV melts; details: sodium 0.088 M
Summary of the method: as §1

GTTGTCGAAAGACGAAC ((((((....))).))) showed a folding enthalpy [1] of -17.9 kcal/mol and a Tm [2] of 39.8 °C.
In the case of GTCAACCGAAAGGTGGAC (((.(((....))).))), the folding enthalpy [1] is reported as -30.5 kcal/mol and the Tm [2] is reported as 56.2 °C.
GCGAAGGTCGC ((((...)))) showed a folding enthalpy [1] of -15.3 kcal/mol and a Tm [2] of 49.9 °C.
GTTCTAGCGAAAGCTAAC (((..(((....)))))) gave a folding enthalpy [1] of -9.98 kcal/mol and a Tm [2] of 28.9 °C.
With GCGGATTTCCGC ((((....)))) the folding enthalpy [1] was -22.4 kcal/mol and the Tm [2] was 64.6 °C.
Sequence GCTTCGCGAAAGCGGGGC ((..(((....)))..)) has a folding enthalpy [1] of -18.5 kcal/mol and a Tm [2] of 57.9 °C.
GACATAACGAAAGTTGTC (((..(((....)))))) showed a folding enthalpy [1] of -25 kcal/mol and a Tm [2] of 37.4 °C.
GATCACGAAAGTGGTATC ((((((....)))..))) showed a folding enthalpy [1] of -13.5 kcal/mol and a Tm [2] of 34.1 °C.
For GATCTTCTAAAGATC ((((((...)))))), the folding enthalpy [1] was -30.9 kcal/mol and the Tm [2] was 42.9 °C.
For GTTCAGGGAAACCTGAGC (.(((((....))))).), the folding enthalpy [1] was -22.5 kcal/mol and the Tm [2] was 46.6 °C.
For GATCAACGTTTGATC ((((((...)))))), the folding enthalpy [1] was -26.1 kcal/mol and the Tm [2] was 40.1 °C.
GCCAATCGAAAGATAGGC (((.(((....))).))) gave a folding enthalpy [1] of -35.6 kcal/mol and a Tm [2] of 52.1 °C.
GAAGAGGGAAACCTCTCC (.(((((....))))).) showed a folding enthalpy [1] of -12.5 kcal/mol and a Tm [2] of 34.2 °C.
Sequence GTTCACGAAAGTGGAAC ((((((....))).))) has a folding enthalpy [1] of -19.1 kcal/mol and a Tm [2] of 45.4 °C.
Sequence GGTACCGAAAGGTTCACC ((((((....)))..))) has a folding enthalpy [1] of -13.6 kcal/mol and a Tm [2] of 34.4 °C.
GTGAGTGGAAACACTCAC (((((((....))))))) gave a folding enthalpy [1] of -44 kcal/mol and a Tm [2] of 66.2 °C.
Sequence GATCTCCTGAGAGATC ((((((....)))))) has a folding enthalpy [1] of -39 kcal/mol and a Tm [2] of 53.2 °C.
In the case of GCGTCAGTACGC ((((....)))), the folding enthalpy [1] is reported as -20.1 kcal/mol and the Tm [2] is reported as 51.1 °C.
Sequence GATCTACCCTTAGATC ((((((....)))))) has a folding enthalpy [1] of -35.6 kcal/mol and a Tm [2] of 41.8 °C.
Sequence GAACGCGAAAGCGAATTC ((((((....)))..))) has a folding enthalpy [1] of -10.7 kcal/mol and a Tm [2] of 28.8 °C.
For GCGTAGGACGC ((((...)))), the folding enthalpy [1] was -17.2 kcal/mol and the Tm [2] was 55.2 °C.
GGTAGACGAAAGTCAACC (((.(((....))).))) showed a folding enthalpy [1] of -26.3 kcal/mol and a Tm [2] of 51.5 °C.
GCTCCCGAAAGGGATAGC ((((((....)))..))) showed a folding enthalpy [1] of -17.5 kcal/mol and a Tm [2] of 48.4 °C.
GTGAAGGGAAACCTTCGC (.(((((....))))).) gave a folding enthalpy [1] of -25.8 kcal/mol and a Tm [2] of 50.2 °C.
Sequence GGACAGACGAAAGTCTCC (((..(((....)))))) has a folding enthalpy [1] of -10.2 kcal/mol and a Tm [2] of 30.4 °C.
GCACTCCCGAAAGGGTGC (((..(((....)))))) showed a folding enthalpy [1] of -24.2 kcal/mol and a Tm [2] of 50.7 °C.
With GGATTCGAAAGAACATCC ((((((....)))..))) the folding enthalpy [1] was -14.1 kcal/mol and the Tm [2] was 29.4 °C.
Work on GTATCCGAAAGGAGATAC ((((((....)))..))) yielded a folding enthalpy [1] of -15.2 kcal/mol and a Tm [2] of 34.3 °C.
For GATTGTGGAAACATGATC (((..((....))..))), the folding enthalpy [1] was -18 kcal/mol and the Tm [2] was 31.2 °C.
For GCATCTCGAAAGAGTTGC (((.(((....))).))), the folding enthalpy [1] was -33.9 kcal/mol and the Tm [2] was 50.6 °C.
Sequence GTTTACGGAAACGTAAAC (((((((....))))))) has a folding enthalpy [1] of -41.1 kcal/mol and a Tm [2] of 57.5 °C.
In the case of GTTACCGAAAGGTACAAC ((((((....)))..))), the folding enthalpy [1] is reported as -10.9 kcal/mol and the Tm [2] is reported as 31.2 °C.
Work on GATCTTAATCAAGATC ((((((....)))))) yielded a folding enthalpy [1] of -26.5 kcal/mol and a Tm [2] of 38.6 °C.
In the case of ACATCGAAAGATGT (((((....))))), the folding enthalpy [1] is reported as -19.6 kcal/mol and the Tm [2] is reported as 52.6 °C.
With GATCGCGGAAACGCGACC (.(((((....))))).) the folding enthalpy [1] was -10.5 kcal/mol and the Tm [2] was 49.2 °C.
GGGGTCGAAAGACACCC ((((((....))).))) showed a folding enthalpy [1] of -18.2 kcal/mol and a Tm [2] of 63.1 °C.
In the case of GATCCAAACGTGGATC ((((((....)))))), the folding enthalpy [1] is reported as -37.4 kcal/mol and the Tm [2] is reported as 49 °C.
Work on GATCGTTTCTACGATC ((((((....)))))) yielded a folding enthalpy [1] of -43 kcal/mol and a Tm [2] of 55.8 °C.
Work on GCGAATTGTCGC ((((....)))) yielded a folding enthalpy [1] of -17 kcal/mol and a Tm [2] of 46 °C.
In the case of GTCCCCGGAAACGGAGAC (((.(((....))).))), the folding enthalpy [1] is reported as -28 kcal/mol and the Tm [2] is reported as 47.7 °C.
With GATCGCTGTTGCGATC ((((((....)))))) the folding enthalpy [1] was -28.7 kcal/mol and the Tm [2] was 67.8 °C.
In the case of AGAAGGAAACTTCT (((((....))))), the folding enthalpy [1] is reported as -13.6 kcal/mol and the Tm [2] is reported as 30.7 °C.
GTAGCCGAAAGGCGTTAC ((((((....)))..))) gave a folding enthalpy [1] of -8 kcal/mol and a Tm [2] of 38.9 °C.
GCACGCCCGAAAGGGTGC (((..(((....)))))) showed a folding enthalpy [1] of -11.8 kcal/mol and a Tm [2] of 49.9 °C.
GGCCTCGAAAGAGCCGCC ((((((....)))..))) showed a folding enthalpy [1] of -20.3 kcal/mol and a Tm [2] of 57.2 °C.
For GCATAGACGAAAGTCTGC (((..(((....)))))), the folding enthalpy [1] was -15.5 kcal/mol and the Tm [2] was 46.3 °C.
With GGACTCGAAAGAGGGTCC ((((((....)))..))) the folding enthalpy [1] was -21 kcal/mol and the Tm [2] was 43.9 °C.
For GTGCTTGGAAACAAGTGC (..((((....))))..), the folding enthalpy [1] was -21 kcal/mol and the Tm [2] was 43 °C.
GATGTCCGAAAGGAATC (((.(((....)))))) gave a folding enthalpy [1] of -13.5 kcal/mol and a Tm [2] of 31.5 °C.
For GCAATAGGAAACTATCGC ((.((((....)))).)), the folding enthalpy [1] was -18.6 kcal/mol and the Tm [2] was 33.9 °C.
With GCCAGGGGAAACTCTGGC (((((.(....).))))) the folding enthalpy [1] was -40.9 kcal/mol and the Tm [2] was 56.1 °C.
Sequence GCCACTGGAAACAGTGAC (.(((((....))))).) has a folding enthalpy [1] of -18.9 kcal/mol and a Tm [2] of 46.3 °C.
GAGTGAGGAAACTCGCTC (((.(((....))).))) showed a folding enthalpy [1] of -49.6 kcal/mol and a Tm [2] of 50.6 °C.
GCAAAACGAAAGTTGTGC (((.(((....))).))) gave a folding enthalpy [1] of -34.2 kcal/mol and a Tm [2] of 49.1 °C.
Sequence GAAGATCCGAAAGGATTC (((..(((....)))))) has a folding enthalpy [1] of -12.6 kcal/mol and a Tm [2] of 31.3 °C.
In the case of GCACGGCGAAAGCCCTGC (((.(((....))).))), the folding enthalpy [1] is reported as -26 kcal/mol and the Tm [2] is reported as 47.3 °C.
Sequence GCAATCCCGAAAGGGTGC (((..(((....)))))) has a folding enthalpy [1] of -19.1 kcal/mol and a Tm [2] of 46.6 °C.
With GCGAGGCGAAAGCCAGGC ((..(((....)))..)) the folding enthalpy [1] was -13.1 kcal/mol and the Tm [2] was 56.4 °C.
Work on GGACCCGAAAGGGGCTCC ((((((....)))..))) yielded a folding enthalpy [1] of -9.41 kcal/mol and a Tm [2] of 56.5 °C.
For GGCGTGCGAAAGCAGCC (((.(((....)))))), the folding enthalpy [1] was -26.9 kcal/mol and the Tm [2] was 67.8 °C.
For GCATCCGGAAACAGATGC (((((.(....).))))), the folding enthalpy [1] was -36.8 kcal/mol and the Tm [2] was 45 °C.
For CGCGCGGAAACGCCGCG ((((((....))).))), the folding enthalpy [1] was -20 kcal/mol and the Tm [2] was 69.2 °C.
In the case of GCTCTCGAAAGAGAGAGC ((((((....)))..))), the folding enthalpy [1] is reported as -19.5 kcal/mol and the Tm [2] is reported as 57.2 °C.
GACACGGGAAACCGCATC ((..(((....)))..)) gave a folding enthalpy [1] of -11.1 kcal/mol and a Tm [2] of 20.4 °C.
Work on GCCTGGCGAAAGCTTGGC (((..((....))..))) yielded a folding enthalpy [1] of -26.5 kcal/mol and a Tm [2] of 59.4 °C.
In the case of GACCCCGAAAGGGCGGTC ((((((....)))..))), the folding enthalpy [1] is reported as -17.2 kcal/mol and the Tm [2] is reported as 45.9 °C.
GACTACGAAAGTAACGTC ((((((....)))..))) gave a folding enthalpy [1] of -16 kcal/mol and a Tm [2] of 31.8 °C.
With GCCTAGGCGAAAGCCGGC (((..(((....)))))) the folding enthalpy [1] was -13.3 kcal/mol and the Tm [2] was 65.8 °C.
Work on GGCTCCGGAAACGGAACC ((.((((....)))).)) yielded a folding enthalpy [1] of -28.9 kcal/mol and a Tm [2] of 51.1 °C.
